Assay results reported in article PMC4521672 (OncoTargets and therapy, 2015).
Several values for one entry are separate records, joined by “and”; a condition that tells them apart may be missing. Identical values can stand only once.

Key:
C6 glioma tumor = assay: In vivo PET imaging of C6 glioma-bearing rat; parameters: species or system Sprague–Dawley rats; settings: dynamic PET 0-60 minutes post-injection, intravenous
Method in brief: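 Male Sprague–Dawley rats (8 weeks) stereotactically inoculated in the right hemisphere with 1.0×10^5 C6 cells. Tumours grew 2 weeks to 3–5 mm, with loci confirmed by MRI. Rats were anaesthetised with isoflurane in 200 mL/min oxygen and fitted with venous and arterial catheters. Imaged on a microPET R4 scanner; one tumour-bearing and one healthy rat were scanned.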

GSTP1 (GST-π) = GSTP1 (GST-π) (Homo sapiens, UniProt P09211); assay: GST activity assay; assay type: biochemical; settings: read-out: IC50 for inhibition of formation of the CDNB-GSH conjugate in the presence of GST-π; GSTP1 5 μg/mL, pH 6.8, absorption at 355 nm
GSTA1 (GST-α) = target: T1, GSTA1 (GST-α) (Homo sapiens, UniProt P08263); assay: GST activity assay; assay type: biochemical; settings: read-out: IC50 for inhibition of formation of the CDNB-GSH conjugate in the presence of GST-α; GSTA1 5 μg/mL, pH 6.8, absorption at 355 nm
T1 sequence (P08263 1-222): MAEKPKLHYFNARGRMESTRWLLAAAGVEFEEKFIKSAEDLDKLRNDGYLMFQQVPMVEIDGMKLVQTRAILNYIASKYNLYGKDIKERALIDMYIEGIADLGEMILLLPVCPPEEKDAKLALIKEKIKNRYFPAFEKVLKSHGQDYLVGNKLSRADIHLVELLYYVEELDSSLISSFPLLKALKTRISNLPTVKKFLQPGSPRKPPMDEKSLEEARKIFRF
Method in brief: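 Recombinant human GSTA1 at 5 μg/mL in 0.1 M sodium phosphate, pH 6.8. GSH and CDNB were added from 2.5 mM and 7.5 mM stocks. Test compound was made as a 10 mM ethanol stock, then serially diluted to 10^-2–100 μM to compete with CDNB for conjugation to GSH. After 1–5 min, absorbance read at 355 nm, minus non-enzymatic conjugation. Triplicate runs; IC50 taken from dose–response curves.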

| IC50 (GSTP1 (GST-π)) | IC50 (GSTA1 (GST-α)) [µM] | Structure (SMILES) | Accumulation in C6 glioma tumor loci (PET) (C6 glioma tumor) |
| --- | --- | --- | --- |
| – | – | Cc1cn([C@H]2C[C@H]([18F])[C@@H](CO)O2)c(=O)[nH]c1=O [[^18F]FLT, 3′-deoxy-3′-[^18F] fluorothymidine] | tumor sites were targeted |
| 6.02 µM and 6 µM | 17.5 | C=C(CC)C(=O)c1ccc(OCC(=O)NCCCCF)c(Cl)c1Cl [FBuEA, fluorobutyl ethacrynic amide] | – |
